Data published in ChEMBL document CHEMBL1156764, “Structure-based design of pteridine reductase inhibitors targeting African sleeping sickness and the leishmaniases” (J Med Chem, 2010).

How the values were obtained:
[1] = Inhibition of Trypanosoma brucei recombinant PTR1
Outline: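 Recombinant enzyme stored at 15 mg mL^-1 in 50 mM Tris-HCl, 250 mM NaCl, 20% glycerol, pH 7.5. Substrate was H2B, prepared as a 10 mM stock in 0.1 M NaOH. Compound stocks were 100 mM in DMSO. IC50 came from dose–response plots fitted with Morrison's tight-binding equation. Ki was calculated from IC50 assuming competitive inhibition.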

Pteridine reductase 1 = target: T1, Pteridine reductase 1 (Leishmania major, UniProt Q01782); assay: Inhibition of Leishmania major recombinant PTR1
T1 sequence (Q01782 whole entry): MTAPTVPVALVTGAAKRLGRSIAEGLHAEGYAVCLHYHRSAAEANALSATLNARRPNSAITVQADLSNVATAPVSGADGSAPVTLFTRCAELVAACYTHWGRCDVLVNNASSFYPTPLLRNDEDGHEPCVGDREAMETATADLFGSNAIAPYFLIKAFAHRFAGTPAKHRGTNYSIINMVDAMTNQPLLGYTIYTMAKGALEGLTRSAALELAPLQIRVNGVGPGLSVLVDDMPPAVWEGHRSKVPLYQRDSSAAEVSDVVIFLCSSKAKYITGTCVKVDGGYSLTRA
Outline: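 Recombinant L. major PTR1, stored at 15 mg mL^-1 (stock) in 50 mM Tris-HCl, 250 mM NaCl, 20% glycerol, pH 7.5. Substrate was H2B, with a 10 mM stock in 0.1 M NaOH. Compound stocks were 100 mM in DMSO. IC50 came from dose–response fits corrected with Morrison's tight-binding equation. Ki was calculated from IC50 using the competitive-inhibition equation.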

[2] = test system: Trypanosoma brucei brucei; assay: Antitrypanosomal activity against Trypanosoma brucei brucei Lister 427 blood stream form by Alamar blue assay; type: functional; conditions: read-out: ED50 (the source's name)
Outline: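 Bloodstream-form Lister 427 grown at 37 °C, 5% CO2 in HMI-9 with neomycin pressure (T7 polymerase and tetracycline repressor lines), fetal calf serum 10%, folate not reduced. Exposed to increasing inhibitor concentrations. Viability read by Alamar blue. ED50 taken from dose–response plots. Three separate determinations, each in quadruplicate (n = 12).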

Structure (SMILES) | Ki [1] | Ki (Pteridine reductase 1) | EC50 [2]
Nc1nc2c(c(=O)[nH]1)CC=N2 [7-DEAZAGUANINE] | > 35 µM | – | –
Nc1nc2[nH]cc(CCc3ccccc3)c2c(=O)[nH]1 | – | > 27 µM | –
CCc1ccc(-c2[nH]c3nc(N)[nH]c(=O)c3c2C#N)cc1 | 0.5 µM | 16.4 µM | –
CC(C)c1nc2nc(N)nc(N)c2nc1C(C)C | 3.3 µM | 0.24 µM | –
COc1ccc(-c2[nH]c3nc(N)[nH]c(=O)c3c2C#N)cc1 | 0.36 µM | 3.4 µM | 274 µM
Cc1ccc(Sc2cc(N)nc(N)n2)cc1 | 5.4 µM | 27 µM | –
N#Cc1c(-c2ccc3c(c2)OCO3)[nH]c2nc(N)[nH]c(=O)c12 | 0.4 µM | 2.6 µM | 123 µM
CC1=Nc2c(N)nc(N)nc2NC1(C)C | > 35 µM | 12 µM | –
COc1ccc(CSc2cc(N)nc(N)n2)cc1 | 18 µM | 2.7 µM | –
N#Cc1c[nH]c2nc(N)[nH]c(=O)c12 | 5.8 µM | > 27 µM | –
Nc1cc(NC2CC2)nc(N)n1 | > 35 µM | > 27 µM | –
Nc1nc2[nH]ccc2c(=S)[nH]1 | > 35 µM | > 27 µM | –
N#Cc1c(Br)[nH]c2nc(N)[nH]c(=O)c12 | 3.9 µM | > 27 µM | –
N#Cc1c(-c2ccccc2)[nH]c2nc(N)[nH]c(=O)c12 | 0.71 µM | > 27 µM | –
Nc1cc(N)nc(N)n1 | > 35 µM | > 27 µM | –
N#Cc1c(-c2cccc(C=O)c2)[nH]c2nc(N)[nH]c(=O)c12 | 0.29 µM | 4.2 µM | –
Nc1nc(N)c2nc(-c3ccccc3)c(N)nc2n1 | 1.2 µM | 3.4 µM | –
Nc1cc(SCc2ccccc2)nc(N)n1 | 3.2 µM | 0.6 µM | –
CCc1nc(N)nc(N)c1-c1ccc(Cl)cc1 [PYRIMETHAMINE] | – | – | 26.6 µM
